According to ChEMBL document CHEMBL4020827, “Targeting Multiple Effector Pathways in Pancreatic Ductal Adenocarcinoma with a G-Quadruplex-Binding Small Molecule” (J Med Chem, 2018):

Tests used:
[1] = Selectivity ratio of IC50 for human MCF7 cells to IC50 for human MIAPaCa2 cells; assay type: functional
[2] = system: PANC-1; assay: Effect on SHC2 gene expression in human PANC1 cells at 400 nM after 24 hrs by RNA sequence analysis relative to control; assay type: functional
In short: (§1)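 RNA-seq: cells seeded overnight in 60 mm plates (PANC-1 0.35 x 10^6, MIA PaCa-2 1.5 x 10^6 cells/well), then exposed to 400 nM compound for 6 or 24 h against untreated controls. Cell lines mycoplasma-free by RNA-capture ELISA and STR-profiled. Differentially expressed genes called at FDR < 0.1.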

[3] = system: MIA PaCa-2; assay: Effect on PRKCZ gene expression in human MIAPaCa2 cells at 400 nM after 24 hrs by RNA sequence analysis relative to control; assay type: functional
[4] = system: MIA PaCa-2; assay: Effect on TP73 gene expression in human MIAPaCa2 cells at 400 nM after 6 hrs by RNA sequence analysis relative to control; assay type: functional; in short: as §1
[5] = system: MIA PaCa-2; assay: Effect on MAPK11 gene expression in human MIAPaCa2 cells at 400 nM after 24 hrs by RNA sequence analysis relative to control; assay type: functional
[6] = system: MIA PaCa-2; assay: Effect on CTBP1 gene expression in human MIAPaCa2 cells at 400 nM after 24 hrs by RNA sequence analysis relative to control; assay type: functional
In short: (§2)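 PANC-1 (0.35 x 10^6) or MIA PaCa-2 (1.5 x 10^6) cells seeded overnight in 60 mm plates, then exposed to 400 nM compound for 6 or 24 h; untreated cells as controls. Cells were mycoplasma-free and STR-certified. Differential expression by RNA-seq, called at FDR < 0.1.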

[7] = system: PANC-1; assay: Effect on TEAD2 gene expression in human PANC1 cells at 400 nM after 24 hrs by RNA sequence analysis relative to control; assay type: functional; in short: as §1
[8] = system: PANC-1; assay: Effect on AKT1 gene expression in human PANC1 cells at 400 nM after 24 hrs by RNA sequence analysis relative to control; assay type: functional; in short: as §2
[9] = system: MIA PaCa-2; assay: Effect on IGF2 gene expression in human MIAPaCa2 cells at 400 nM after 6 hrs by RNA sequence analysis relative to control; assay type: functional; in short: as §2
[10] = system: MIA PaCa-2; assay: Antitumor activity against human MIAPaCa2 cells xenografted in CD-1 nude mouse assessed as tumor growth inhibition administered twice weekly for 4 weeks; assay type: functional, cell-based
In short: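 Female CD-1 nude mice (2-3 months, 20−25 g) given 5 x 10^6 MIA PaCa-2 cells s.c. in right flank in RPMI + Matrigel; dosing began once tumors were established (~13 days, mean 0.05 cm3). Groups of eight received IV doses in saline, twice weekly for 28 days (8 doses), against a saline group. Tumors measured by calliper (length × width × height × π/6) every 3−4 days, to day 62; Student's t test.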

[11] = system: PANC-1; assay: Effect on TEAD2 gene expression in human PANC1 cells at 400 nM after 6 hrs by RNA sequence analysis relative to control; assay type: functional; in short: as §1
[12] = system: PANC-1; assay: Effect on FASN gene expression in human PANC1 cells at 400 nM after 6 hrs by RNA sequence analysis relative to control; assay type: functional; in short: as §2
[13] = system: PANC-1; assay: Effect on RPTOR gene expression in human PANC1 cells at 400 nM after 6 hrs by RNA sequence analysis relative to control; assay type: functional; in short: as §1
[14] = system: PANC-1; assay: Effect on GLI2 gene expression in human PANC1 cells at 400 nM after 24 hrs by RNA sequence analysis relative to control; assay type: functional; in short: as §2
[15] = system: PANC-1; assay: Effect on GLI4 gene expression in human PANC1 cells at 400 nM after 24 hrs by RNA sequence analysis relative to control; assay type: functional; in short: as §2
[16] = system: MIA PaCa-2; assay: Effect on PARD6A gene expression in human MIAPaCa2 cells at 400 nM after 24 hrs by RNA sequence analysis relative to control; assay type: functional
[17] = system: PANC-1; assay: Growth inhibition of human PANC1 cells after 96 hrs by SRB assay; assay type: functional, cell-based; conditions: PANC-1, 96 h
[18] = system: PANC-1; assay: Effect on TP73 gene expression in human PANC1 cells at 400 nM after 6 hrs by RNA sequence analysis relative to control; assay type: functional; in short: as §1
[19] = system: PANC-1; assay: Effect on MAPK12 gene expression in human PANC1 cells at 400 nM after 24 hrs by RNA sequence analysis relative to control; assay type: functional
[20] = system: PANC-1; assay: Effect on PAK1 gene expression in human PANC1 cells at 400 nM after 24 hrs by RNA sequence analysis relative to control; assay type: functional
[21] = system: MIA PaCa-2; assay: Effect on AKT1S1 gene expression in human MIAPaCa2 cells at 400 nM after 6 hrs by RNA sequence analysis relative to control; assay type: functional; in short: as §2
[22] = system: MIA PaCa-2; assay: Effect on PIK3R2 gene expression in human MIAPaCa2 cells at 400 nM after 24 hrs by RNA sequence analysis relative to control; assay type: functional
[23] = system: MIA PaCa-2; assay: Antitumor activity against human MIAPaCa2 cells xenografted in CD-1 nude mouse assessed as change in tumor volume at 10 mg/kg, iv administered twice weekly for 4 weeks measured on day 29 relative to control; assay type: functional
In short: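 Female CD-1 nude mice (2-3 months, 20−25 g) given 5 x 10^6 MIA PaCa-2 cells subcutaneously in right flank with Matrigel; dosing began once tumors were established (approx. 13 days, mean 0.05 cm3). Eight mice/group, IV in saline twice weekly for 28 days (8 doses) against a saline group. Tumors measured by calliper (length × width × height × π/6), with body weight. Student's t test.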

[24] = species on record: Homo sapiens; assay: Stabilization of G-quadruplex DNA in human PANC1 cells assessed as increase in 53BP1 foci at 400 nM after 24 hrs by FITC/Cy5/DAPI staining based immunofluorescence assay relative to control; assay type: cell-based
In short: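 PANC-1 cells (8 x10^4 on coverslips) treated 24 h at 37 °C, or left untreated. Fixed in 4% paraformaldehyde, permeabilized with 0.1% Triton X-100, blocked in 2% milk. Stained with BG4 (20 nM), anti-FLAG and anti-53BP1, then Alexa-488/647 secondaries with DAPI. Deconvolved 100x z-stacks, 50-100 nuclei per replicate, three biological replicates; nuclear foci counted.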

[25] = system: MIA PaCa-2; assay: Effect on ULK1 gene expression in human MIAPaCa2 cells at 400 nM after 24 hrs by RNA sequence analysis relative to control; assay type: functional; in short: as §1
[26] = system: MIA PaCa-2; assay: Effect on ARF6 gene expression in human MIAPaCa2 cells at 400 nM after 24 hrs by RNA sequence analysis relative to control; assay type: functional; in short: as §2
[27] = system: PANC-1; assay: Effect on TEAD3 gene expression in human PANC1 cells at 400 nM after 6 hrs by RNA sequence analysis relative to control; assay type: functional; in short: as §1
[28] = system: Mus musculus; assay: Toxicity in CD-1 nude mouse xenografted with human MIAPaCa2 cells assessed as change in tumor ulceration at 15 mg/kg, iv administered twice weekly for 4 weeks measured for 40 days; assay type: organism-based; conditions: in vivo, 960 h
[29] = system: PANC-1; assay: Effect on AKT1 gene expression in human PANC1 cells at 400 nM after 6 hrs by RNA sequence analysis relative to control; assay type: functional; in short: as §2
[30] = system: PANC-1; assay: Effect on MAPK12 gene expression in human PANC1 cells at 400 nM after 6 hrs by RNA sequence analysis relative to control; assay type: functional

For `O=C1c2ccc3c4c(c(NCCN5CCCC5)cc(c24)C(=O)N1CCCN1CCOCC1)C(=O)N(CCCN1CCOCC1)C3=O`, the “Ratio IC50” value [1] was >20, the log2FC [2] was -1.47 and the log2FC [3] was -2.01. For the same compound, the log2FC [4] was -2.36, the log2FC [5] was -2.56 and the log2FC [6] was -1.17. For the same compound, the log2FC [7] was 0.21, the log2FC [8] was -1.04 and the log2FC [9] was -2.72. For the same compound, the TGI [10] was “Dose-dependent effect”, the log2FC [11] was -0.22 and the log2FC [12] was -0.73. For the same compound, the log2FC [13] was -0.8, the log2FC [14] was 0.38 and the log2FC [15] was -1.71. The log2FC [16] was -1.4, the IC50 [17] was 18 nM and the log2FC [18] was -1.44. For the same compound, the log2FC [19] was -1.44, the log2FC [20] was -1.11 and the log2FC [21] was -0.54. The log2FC [22] was -1.14, the Activity [23] was -53.3% and the fold change (FC) [24] was 2. For the same compound, the log2FC [25] was -0.6, the log2FC [26] was -0.54 and the log2FC [27] was -0.59. The Activity [28] was “Non-Toxic”, the log2FC [29] was -0.18 and the log2FC [30] was -0.75.
